This excerpt belongs to a sample that is enriched for hits.
H69AR inhibit – blocks growth of human H69AR lung tumor cells | H69AR lung tumor viability, ATP luminescence, 72 h; active compounds read low | viability, % at 10 µM | 85,000 compounds, 6% hits;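 active = viability at or below 40%; inactive = viability above 40%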;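 also: multidrug resistant small cell line overexpressing MRP-1 efflux transporter; 100% = mean luminescence of untreated control wells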
Fibroblast inh – blocks proliferation of human lung fibroblasts; 85,000 compounds, 1.1% hits; AID 719; viability, % at 10 µM; LL 47 human lung fibroblast viability, ATP luminescence; active compounds read low;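 active = viability at or below 50% in the single dose screen; inactive = viability above 50%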;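 also: compound exposure lasted 72 h before the ATP readout; 100% = median luminescence of untreated cell-only wells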
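Test system: LL 47 human lung fibroblasts / Incubation: 72 h compound exposure at 37 °C after overnight plating / Technique: luminescent ATP detection, CellTiter-Glo / Compound dosing: 0.1% DMSO in all compound wells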
bCat KO growth – beta-catenin-lacking colon tumor cell growth suppression. viability, % at 10 µM. 140,000 compounds, 1.5% hits. AID 818. HCT116 beta-catenin knockout viability, CellTiter-Glo, 60 h; active compounds read low;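 active = viability at or under a set limit, the compound median less 4 SD, cut at about 6% in these data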;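 also: 0% = Hyamine 1622 control at 20 µM and 100% = untreated cell control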
PTEN del growth – PTEN-deleted cell growth suppression | viability, % at 10 µM | HCT116 PTEN-null viability, CellTiter-Glo, 60 h; active compounds read low | AID 827 | 140,000 compounds, 1.2% hits;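 active = viability at or below a set limit, 4 SD under the median of all tested compounds, cut at about 3.7% in these data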;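 also: PTEN knockout HCT116 line with beta catenin targeted HCT116 as companion control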
HUVEC prolif 384 – blocks proliferation of human endothelial cells; HUVEC proliferation, CellTiter-Glo luminescence, 72 h; active compounds read low; viability, % at 10 µM (by protocol); 86,000 compounds, 1.1% hits;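 active = viability at or below 30%; inactive = viability above 30%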;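 also: 100% = median luminescence of DMSO-only cell control wells on each plate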
Starred values were filed as active, the others as inactive; / = not tested or not shown.

SMILES	H69AR inhibit	Fibroblast inh	bCat KO growth	PTEN del growth	HUVEC prolif 384
COCCCn1c2nc3ccccc3nc2c2c(=O)n(Cc3ccccc3Cl)cnc21	3.2*	69.2	/	/	27.1*
CNc1sc(C(=O)c2cccs2)c(N)c1-c1nc2ccccc2s1	62.6	83.0	79.5	81.4	59.8
COC(=O)c1[nH]c2ccc(Br)cc2c1NC(=O)CN1CCN(C2CCCCC2)CC1	2.9*	16.2*	1.7*	1.8*	5.7*
CCOC(=O)C1CCCN(CC(=O)Nc2c(C(=O)OC)[nH]c3ccc(Br)cc23)C1 (stereo not given)	57.7	94.9	76.8	74.2	72.5
COc1cc(NC(=O)c2c(F)c(F)c(F)c(F)c2F)c(OC)cc1Cl	13.6*	91.5	66.5	64.1	45.3
CCCCN1C(=O)C(O)(CC(=O)c2ccco2)c2cc(Br)ccc21 (stereo not given)	21.2*	67.7	13.9	15.3	65.1
COc1cccc(/C=N/NC(=O)c2ccc([N+](=O)[O-])cc2Cl)c1O	/	/	5.6*	5.5	/
CCOC(=O)c1sc(NC(=O)CSc2nc3c(cc2C#N)CCCCCC3)c(C#N)c1C	/	76.5	21.8	16.0	30.2
O=C1CCC/C(=N\NC(=O)c2ccc(NS(=O)(=O)c3ccc(Br)cc3)cc2)C1	/	/	85.3	87.9	/
COC(=O)c1ccc(N=c2sc(C(=O)OC)cc(=O)n2C)cc1	24.2*	55.0	/	/	57.8
Oc1ccc(CNc2ccc(F)cc2)c2cccnc12	55.3	85.2	11.9	10.0	77.4
COC(=O)C1C(O)=CC(=O)CC1C (stereo not given)	96.3	101.2	91.9	95.5	108.3
COc1ccc(C(=O)C(CCC(CNC(C)(C)C)C(=O)c2ccc(OC)cc2)CNC(C)(C)C)cc1 (stereo not given)	/	/	1.0*	1.2*	/
Cc1cc(C)n(-c2nnc3n2N=C(c2c[nH]c4ccccc24)CS3)n1	17.1*	55.1	17.2	17.8	57.7
Cc1nn(-c2nc3ccccc3s2)c(N)c1Sc1ccc(F)cc1	9.7*	17.8*	32.3	15.3	59.4
CCOC(=O)C1CCN(CC(=O)Nc2c(C(=O)OC)[nH]c3ccccc23)CC1	1.9*	101.7	75.0	84.6	102.9
O=C(Nc1ccc(Cl)cc1)c1cnc(-c2ccccc2)nc1-c1ccccc1	/	/	0.9*	2.7*	/
CCCCN(C(=O)c1c(C)[nH]c(C(=O)OCC)c1C)c1ccccc1	60.2	90.1	68.3	72.9	100.1
Cc1ccc(C(=O)CSc2nnc(-c3ccc4[nH]c(C)c(C)c4c3)o2)cc1C	/	/	4.2*	2.1*	/
COC(=O)/C(=C(/F)Sc1cc(C)c(O)c(C)c1)C(F)(F)F	2.7*	9.3*	80.2	77.6	23.1*
CCc1ccc(C2NC(=S)NC3=C2C(=O)N(c2ccccc2OC)C(c2ccc(CC)cc2)N3)cc1 (stereo not given)	/	/	74.7	70.5	/
COC(=O)/C(=C1/Oc2cc(C)oc(=O)c2S1)C(F)(F)F	/	/	3.6*	3.2*	/
O=C(NC1CCCCC1)Sc1ccc(Cl)cc1	36.0*	82.9	66.1	32.7	61.9
CCC(Oc1ccccc1)C(=O)Nc1ccccn1 (stereo not given)	/	/	90.7	92.7	/
COc1ccc(C=Nc2cccc3c(=O)[nH][nH]c(=O)c23)c2ccccc12	31.7*	98.9	94.1	89.8	69.6
SMILES	H69AR inhibit	Fibroblast inh	bCat KO growth	PTEN del growth	HUVEC prolif 384
CCc1ccc(NC(=O)CC2C(=O)Nc3c2c(=O)n(C)c(=O)n3C)cc1 (stereo not given)	94.8	92.9	90.2	85.7	98.6
O=C(NCCc1cccc(Cl)c1)c1ccc(Cl)c([N+](=O)[O-])c1	/	/	84.7	67.5	/
CCOc1cc2[nH]c(=O)n(CCc3ccc(OC)c(OC)c3)c(=O)c2cc1OCC	35.6*	96.3	83.5	63.0	87.8
Cc1ccc(-c2nn(-c3ccccc3)cc2CN(Cc2ccccc2)C(=O)c2ccco2)o1	52.2	80.3	21.1	26.8	47.6
Cc1ccc(Nc2c(N)c(=O)oc3ccccc23)cc1	12.8*	71.7	34.3	24.6	66.6
O=C(/C=C/c1ccc2c(c1)OCO2)c1ccco1	/	/	18.5	20.1	/
CC(=O)Nc1ccc(NC(=O)CN(C)CCC#N)cc1	89.6	99.8	101.5	110.8	98.0
CCCNC(=O)CSc1nc(-c2cccs2)cc(C(F)(F)F)n1	88.0	96.8	89.6	75.7	100.2
CN1CCN(C(=O)CCCOc2ccc(Cl)cc2Cl)CC1	/	/	84.3	76.5	/
CCOc1ccccc1-c1nc(-c2ccc(NC(=O)Cc3ccccc3OC)cc2)no1	90.0	106.2	87.8	76.0	96.6

Screening data: PubChem BioAssay, SRMLSC
